Data reported in ChEMBL document CHEMBL3112459, “Synthesis and assay of retro-α4β1 integrin-targeting motifs” (Eur J Med Chem, 2014).
Numbered stars: 1 amine (or outer) side, 2 acyl side, 3 side chain; on linkers, the order of the positions; unused ones are H or OH. Square brackets hold non-standard residues; d marks the D form. Peptide text beside a SMILES is read from it. * marks the point of attachment. X1 = O=C(Cc1ccc(N[*:1])cc1)[*:2]; NH(2-Me-phenyl) = Cc1ccccc1N*; CO = O=C([*:1])[*:2]

Experiments:
[1] = system: SK-MEL-24; test: Cytotoxicity against human SK-MEL-24 cells by trypan blue exclusion assay; format: cell-based
[2] = (§1) Drug degradation in 100% mouse serum after 120 mins; format: ADME, cell-free; conditions: read-out: Drug degradation
How it was run: (§2)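 Peptides were dissolved in Tris buffer pH 7.4, and aliquots of a 10 mM stock were added to mouse serum (10 µL into 190 µL). Incubation was at 37 °C for 120 min. Withdrawn aliquots were quenched with glacial acetonitrile to precipitate proteins and analysed by RP-HPLC and ESI-MS. Runs were in triplicate and repeated three times.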

[3] = system: Jurkat; test: Cytotoxicity against human Jurkat cells by trypan blue exclusion assay; format: cell-based
[4] = target: Integrin alpha-V/beta-3 (Homo sapiens, UniProt P05106+P06756); test: Inhibition of human alphavbeta3 integrin expressed in human SK-MEL-24 cells assessed as inhibition of cell adhesion to vitronectin; format: cell-based
Integrin alpha-V/beta-3, sequence (P05106 27-788 limits assumed): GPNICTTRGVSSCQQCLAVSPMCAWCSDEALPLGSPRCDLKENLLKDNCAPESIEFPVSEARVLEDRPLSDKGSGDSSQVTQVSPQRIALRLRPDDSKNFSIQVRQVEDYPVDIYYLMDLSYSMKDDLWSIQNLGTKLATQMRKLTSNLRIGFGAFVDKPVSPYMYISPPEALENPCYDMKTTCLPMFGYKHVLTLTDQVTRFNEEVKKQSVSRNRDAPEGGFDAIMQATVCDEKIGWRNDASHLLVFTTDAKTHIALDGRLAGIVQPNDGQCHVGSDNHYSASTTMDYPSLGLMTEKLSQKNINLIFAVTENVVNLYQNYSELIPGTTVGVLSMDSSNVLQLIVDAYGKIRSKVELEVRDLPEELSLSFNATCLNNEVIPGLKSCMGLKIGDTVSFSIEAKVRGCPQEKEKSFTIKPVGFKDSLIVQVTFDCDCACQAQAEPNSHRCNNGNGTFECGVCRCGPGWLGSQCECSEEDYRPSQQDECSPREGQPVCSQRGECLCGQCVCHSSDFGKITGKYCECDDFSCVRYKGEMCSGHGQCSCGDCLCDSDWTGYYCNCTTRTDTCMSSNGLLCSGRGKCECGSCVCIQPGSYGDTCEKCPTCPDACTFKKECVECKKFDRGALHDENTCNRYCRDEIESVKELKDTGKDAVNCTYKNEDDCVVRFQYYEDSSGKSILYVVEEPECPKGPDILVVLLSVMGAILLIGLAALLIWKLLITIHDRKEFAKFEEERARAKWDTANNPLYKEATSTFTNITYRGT
Integrin alpha-V/beta-3, sequence (P06756 31-889 limits assumed): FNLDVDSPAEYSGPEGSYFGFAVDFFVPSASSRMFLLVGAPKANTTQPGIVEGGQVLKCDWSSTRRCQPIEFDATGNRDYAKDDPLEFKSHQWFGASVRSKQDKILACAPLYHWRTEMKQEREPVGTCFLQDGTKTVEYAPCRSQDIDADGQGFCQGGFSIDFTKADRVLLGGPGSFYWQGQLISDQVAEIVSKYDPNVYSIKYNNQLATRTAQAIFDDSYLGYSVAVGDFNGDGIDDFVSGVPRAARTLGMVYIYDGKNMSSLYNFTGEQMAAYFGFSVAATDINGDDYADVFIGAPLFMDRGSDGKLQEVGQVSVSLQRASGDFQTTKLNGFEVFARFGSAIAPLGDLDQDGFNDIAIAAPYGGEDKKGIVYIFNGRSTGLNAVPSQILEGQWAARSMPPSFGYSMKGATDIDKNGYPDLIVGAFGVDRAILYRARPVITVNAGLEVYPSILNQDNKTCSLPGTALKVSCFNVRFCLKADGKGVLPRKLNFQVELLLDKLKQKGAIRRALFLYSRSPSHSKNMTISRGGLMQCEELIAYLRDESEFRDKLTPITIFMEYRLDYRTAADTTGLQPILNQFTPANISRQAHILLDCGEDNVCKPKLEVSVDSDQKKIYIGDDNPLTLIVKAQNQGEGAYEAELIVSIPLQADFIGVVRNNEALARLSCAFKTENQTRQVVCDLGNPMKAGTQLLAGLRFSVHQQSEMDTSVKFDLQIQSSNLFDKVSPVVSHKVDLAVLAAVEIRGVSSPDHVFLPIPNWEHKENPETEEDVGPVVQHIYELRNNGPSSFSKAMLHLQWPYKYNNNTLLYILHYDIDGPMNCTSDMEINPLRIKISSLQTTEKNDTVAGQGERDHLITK
Integrin alpha-V/beta-3, sequence (P06756 891-1048 limits assumed): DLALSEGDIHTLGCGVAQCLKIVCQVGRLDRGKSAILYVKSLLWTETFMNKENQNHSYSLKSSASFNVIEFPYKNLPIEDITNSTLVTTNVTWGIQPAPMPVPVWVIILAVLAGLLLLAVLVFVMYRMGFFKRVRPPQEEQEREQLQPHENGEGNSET

[5] = target: T1, Integrin alpha-4/beta-1 (Homo sapiens, UniProt P05556+P13612); test: Inhibition of human alpha4beta1 integrin expressed in human Jurkat cells assessed as inhibition of cell adhesion to VCAM-1; format: cell-based
T1 sequence (P05556 whole entry): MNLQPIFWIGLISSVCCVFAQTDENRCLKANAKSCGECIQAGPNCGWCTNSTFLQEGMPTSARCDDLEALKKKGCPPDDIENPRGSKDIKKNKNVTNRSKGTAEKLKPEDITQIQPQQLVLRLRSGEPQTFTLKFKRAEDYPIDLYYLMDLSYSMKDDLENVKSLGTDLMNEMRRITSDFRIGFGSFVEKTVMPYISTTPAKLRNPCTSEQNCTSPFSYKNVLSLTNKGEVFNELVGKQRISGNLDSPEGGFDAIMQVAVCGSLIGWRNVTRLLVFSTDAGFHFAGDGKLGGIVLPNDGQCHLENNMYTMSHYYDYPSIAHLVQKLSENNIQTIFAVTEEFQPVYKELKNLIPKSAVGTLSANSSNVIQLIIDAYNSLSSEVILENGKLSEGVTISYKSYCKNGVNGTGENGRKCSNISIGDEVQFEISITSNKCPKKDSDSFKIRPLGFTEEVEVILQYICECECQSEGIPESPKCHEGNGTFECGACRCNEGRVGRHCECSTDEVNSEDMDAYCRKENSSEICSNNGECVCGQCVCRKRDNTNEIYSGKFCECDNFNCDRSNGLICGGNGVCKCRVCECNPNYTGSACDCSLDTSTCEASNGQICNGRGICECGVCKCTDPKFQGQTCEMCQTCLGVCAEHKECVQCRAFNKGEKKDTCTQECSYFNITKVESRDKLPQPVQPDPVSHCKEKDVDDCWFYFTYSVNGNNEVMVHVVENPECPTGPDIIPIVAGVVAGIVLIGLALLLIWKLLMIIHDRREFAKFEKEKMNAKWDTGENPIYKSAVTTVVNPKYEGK
T1 sequence (P13612 whole entry): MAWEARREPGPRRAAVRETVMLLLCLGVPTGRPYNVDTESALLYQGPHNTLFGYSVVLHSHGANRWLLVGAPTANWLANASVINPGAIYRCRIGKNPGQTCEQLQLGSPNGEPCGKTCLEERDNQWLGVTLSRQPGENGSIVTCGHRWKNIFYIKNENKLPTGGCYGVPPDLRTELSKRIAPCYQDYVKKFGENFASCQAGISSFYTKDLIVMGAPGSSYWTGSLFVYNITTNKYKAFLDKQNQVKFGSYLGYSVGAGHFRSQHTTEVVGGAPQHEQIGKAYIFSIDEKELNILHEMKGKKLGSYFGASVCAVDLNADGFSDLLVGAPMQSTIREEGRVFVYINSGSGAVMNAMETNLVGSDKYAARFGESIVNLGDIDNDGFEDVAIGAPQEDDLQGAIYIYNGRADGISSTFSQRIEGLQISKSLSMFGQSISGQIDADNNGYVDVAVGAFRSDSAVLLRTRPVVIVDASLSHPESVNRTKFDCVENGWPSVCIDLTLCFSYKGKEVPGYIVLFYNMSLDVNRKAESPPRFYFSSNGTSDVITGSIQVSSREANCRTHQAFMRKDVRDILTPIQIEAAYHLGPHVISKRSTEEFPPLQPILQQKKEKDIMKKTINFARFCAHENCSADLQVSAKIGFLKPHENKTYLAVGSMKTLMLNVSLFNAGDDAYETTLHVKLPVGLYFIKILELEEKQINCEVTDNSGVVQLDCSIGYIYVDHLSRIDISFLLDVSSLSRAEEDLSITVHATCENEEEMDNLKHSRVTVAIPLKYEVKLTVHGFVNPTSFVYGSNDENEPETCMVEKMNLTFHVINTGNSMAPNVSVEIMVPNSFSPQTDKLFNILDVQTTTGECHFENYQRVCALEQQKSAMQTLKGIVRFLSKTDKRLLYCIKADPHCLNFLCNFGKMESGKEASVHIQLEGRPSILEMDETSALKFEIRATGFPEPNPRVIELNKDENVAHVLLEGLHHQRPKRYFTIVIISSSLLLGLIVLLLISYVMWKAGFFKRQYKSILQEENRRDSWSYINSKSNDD
How it was run: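 Jurkat cells (5 × 10⁵ per well) adhered to wells coated overnight at 4 °C with human recombinant VCAM-1. Wells were blocked with 1% BSA/HBSS for 30 min at 37 °C. Data are mean ± S.E.M.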

[6] = target: T1, Integrin alpha-4/beta-1; test: Displacement of [125I]-FN from human alpha4beta1 integrin expressed in human Jurkat cells by scintillation proximity assay; format: cell-based
How it was run: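 Jurkat cells stably expressing human α4 integrin were the integrin source. The α4 integrin–anti-α4 antibody complex was captured on anti-rabbit IgG-coated scintillant microspheres. Soluble ¹²⁵I-human FN (~440 kDa) was the radioligand, incubated overnight, with counts read as cpm. IC50 values came from competition curves and were converted to Ki by Cheng–Prusoff. Data are mean ± S.E.M.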

[7] = system: Serum; test: as §1; format: ADME, cell-free; conditions: 2 h; how it was run: as §2

Compound | metabolised at 2 h [2] [%] | IC50 [4] [nM] | IC50 [5] [nM] | inhibition [5] | IC50 [6] [nM] | Ki [6] [nM] | inhibition [6] | Stability [7] | Activity [1] | Activity [3]
Cc1ccccc1NC(=O)Nc1ccc(CNC(=O)[C@H]2CCN(C(=O)C[C@H](NC(=O)Cc3ccccc3)C(=O)O)C2)cc1 | < 5 | > 100000 | 93 | Dose-dependent effect | 290 | 180 | Dose-dependent effect |  | Non-toxic | Non-toxic
Cc1ccccc1NC(=O)Nc1ccc(CNC(=O)[C@H]2CCN(C(=O)[C@H](CC(=O)O)NC(=O)c3c(Cl)cccc3Cl)C2)cc1 |  |  | > 100000 |  | 3900 | 2400 | Dose-dependent effect |  |  | 
Cc1ccccc1NC(=O)Nc1ccc(CNC(=O)[C@H]2CCN(C(=O)[C@H](CC(=O)O)NC(=O)Cc3ccccc3)C2)cc1 | 10 | > 100000 | 80 | Dose-dependent effect | 100 | 60 | Dose-dependent effect |  | Non-toxic | Non-toxic
Cc1ccccc1NC(=O)Nc1ccc(CC(=O)N2CC[C@H](C(=O)N[C@@H](CC(=O)O)C(=O)OCc3ccccc3)C2)cc1 |  |  | > 100000 |  | > 100000 | > 100000 |  |  |  | 

Continued, in another order:

metabolised at 2 h [2] [%] | IC50 [4] [nM] | IC50 [5] [nM] | inhibition [5] | IC50 [6] [nM] | Ki [6] [nM] | inhibition [6] | Stability [7] | Compound | Activity [1] | Activity [3]
 |  |  | Dose-dependent effect |  |  | Dose-dependent effect | Unstable | Cc1ccccc1NC(=O)Nc1ccc(CC(=O)N[C@@H](CC(C)C)C(=O)N[C@@H](CC(=O)O)C(=O)N[C@H](C(=O)N2CCC[C@H]2C(=O)O)C(C)C)cc1 ({NH(2-Me-phenyl)-CO}-[X1]LDVP-OH) |  | 
 |  | > 100000 |  | > 100000 | > 100000 |  |  | Cc1ccccc1NC(=O)Nc1ccc(CNC(=O)[C@H]2CCN(C(=O)C[C@H](NC(=O)c3c(Cl)cccc3Cl)C(=O)O)C2)cc1 |  | 
